Results of several laboratories.
YES1: Tyrosine-protein kinase Yes (YES1, Homo sapiens, UniProt P07947)

C=CC(=O)Nc1cc(Nc2nccc(Nc3cc(Cl)c(F)cc3C(C)(C)O)n2)c(OC)cc1N1CC[C@@H](N(C)C)C1
inhibition (YES1; enzyme activity; inhibitor; 1 µM): 51%

CN(c1ncccc1CNc1nc(Nc2ccc3c(c2)CC(=O)N3)ncc1C(F)(F)F)S(C)(=O)=O
inhibition (YES1; enzyme activity; inhibitor; 1 µM): 51.6%

CS(=O)(=O)N1CCCC(NC(=O)[C@H](CCC2CCCCC2)NC(=O)c2ccc(CNC(=O)c3cnc4ccccn34)cc2)C1 (stereo partly drawn)
remaining binding (YES1; cell-free assay; competition with immobilised ligand; 0.1 µM): 88%

CCN(CC)c1ccc(C2=NNC(=O)CC2C)cc1[N+](=O)[O-] (stereo not drawn)
remaining activity (YES1; enzyme activity; inhibitor; 10 µM): 105%

FC(F)(F)Oc1cccc(-c2cnc3ccc(-c4ccncc4)nn23)c1
activity vs control (YES1; enzyme activity; inhibitor; radiometric; 5 µM): 77%

CCCCN(CCCC)C(=O)CN1C[C@H](c2cc(OC)c3c(c2)OCO3)[C@@H](C(=O)O)[C@@H]1CC(C)(C)CCC
remaining binding (YES1; cell-free assay; competition with immobilised ligand; 1 µM): 100%

CC(C)(C)c1nc2c(s1)c1nc(N)ncc1c1ccc(NS(=O)(=O)c3c(F)cccc3F)c(F)c12
remaining activity (YES1; enzyme activity; inhibitor; radiometric; 1 µM): 124%

CC(C)(C)C(=O)c1sc(NC2CCCCC2)nc1N
remaining activity (YES1; enzyme activity; inhibitor; 10 µM): 109%

O=c1cc(-c2cccc3c2Sc2ccccc2S3)oc(N2CCOCC2)c1
remaining activity (YES1; enzyme activity; inhibitor; 0.5 µM): 89.4%

CO[C@@H](C)c1c(Nc2ccc([C@H](N(C)C(=O)C3CCS(=O)(=O)CC3)C(F)(F)F)cc2)cnc2cc(Cl)nn12
remaining binding (YES1; cell-free assay; competition with immobilised ligand; 1 µM): 99%

Nc1nc(Nc2ccccc2)sc1C(=O)c1c(F)cccc1F
remaining activity (YES1; enzyme activity; inhibitor; 10 µM): 26%

COc1cc2ncnc(Nc3ccc(Oc4ccccc4)cc3C)c2cc1OC
inhibition (YES1; enzyme activity; inhibitor; 1 µM): 99%

Cc1cc(NC(=O)c2cccc3cc(-c4cccc5[nH]nc(N)c45)ccc23)ccc1F
activity vs control (YES1; enzyme activity; inhibitor; 0.1 µM): 108%

CN(C)C(=O)Cn1cc(-c2nc(C3(c4ccc(-c5cnc(N)nc5)cc4)CC3)no2)cn1
remaining binding (YES1; cell-free assay; competition with immobilised ligand; 1 µM): 87%

Cc1sc(C(=O)NC2COC2)cc1-n1cc(NC(=O)Nc2c(F)cccc2Cl)cn1
remaining activity (YES1; enzyme activity; inhibitor; 10 µM): 81.4%

Cn1c(=O)n(-c2ccc(C(C)(C)C#N)cc2)c2c3cc(-c4cnc5ccccc5c4)ccc3ncc21
remaining activity (YES1; enzyme activity; inhibitor; 10 µM): 69%

CS(=O)(=O)NCC[C@H](NC(=O)c1cncc2c1cnn2-c1ccc(F)cc1)c1ccnc(S(C)(=O)=O)c1
remaining binding (YES1; cell-free assay; competition with immobilised ligand; 1 µM): 100%

CC/C(=N\NC(=O)NCc1cccc(O)c1)c1ccc(O)c(C)c1O
inhibition (Tyrosine-protein kinase Yes (YES1, Homo sapiens, UniProt P07947, T348I); enzyme activity; inhibitor; 0.1 µM): 6.2%

COc1cc2nccc(Oc3ccc(NC(=O)c4c5n(n(-c6ccc(F)cc6)c4=O)CCCC5)cc3)c2cc1OC
inhibition (YES1; enzyme activity; inhibitor; 0.1 µM): 1%

O=C1NC(=O)c2cc(Nc3ccc(F)cc3)c(Nc3ccc(F)cc3)cc21
remaining signal (YES1; cell-free assay; 0.5 µM): 86.6%

O=C(O)[C@@H]1[C@@H](Cn2nnc3ccccc3c2=O)CC[C@H]1C(=O)c1ccc(OCCC2CCOCC2)cc1
remaining binding (YES1; cell-free assay; competition with immobilised ligand; 1 µM): 100%

COc1cc(Cl)c(C(=O)N[C@@H](CN[C@H]2CC[C@@H](N)CC2)Cc2ccc(C#N)cc2)cc1-c1ccc(CN[C@H](C)c2ccc(C)cc2)o1
remaining activity (YES1; enzyme activity; inhibitor; 1 µM): 62%

O=C(N1CCS(=O)(=O)CC1)N1C[C@H](c2ccc(OC(F)(F)F)cc2)C[C@H](c2nc(C3CC3)no2)C1
remaining binding (YES1; cell-free assay; competition with immobilised ligand; 1 µM): 96%

N#CCCc1ccc2c(c1)-c1[nH]c3ccc([N+](=O)[O-])cc3c1CC(=O)N2
remaining signal (YES1; cell-free assay; 0.5 µM): 35.8%

CCCCNc1ncc2c(-c3ccc(F)cc3)nn(C[C@H]3CC[C@H](N)CC3)c2n1
inhibition (YES1; target engagement in cells; inhibitor; chemoproteomics; 20 mM): 92.8%

COc1cc(Nc2cnc(C#N)c(O[C@H](C)CN(C)C)n2)ncc1-c1cnn(C)c1
remaining activity (YES1; enzyme activity; inhibitor; radiometric; 1 µM): 93%

Cc1ccc(NC(=O)c2ccc(C)c(C(F)(F)F)c2)cc1C#Cc1nn(C2CCC(O)CC2)c2ncnc(N)c12 (stereo not drawn)
remaining signal (YES1; cell-free assay; 10 µM): 0%

CC(C)(O)[C@H]1CC[C@H](Nc2ccc3ncc(-c4cccc(C(F)(F)F)c4)n3n2)CC1
remaining activity (YES1; enzyme activity; inhibitor; 1 µM): 18.1%

C[C@@H]1CN(c2cc(-c3n[nH]c4ccc(OC5(C)CC5)cc34)ncn2)C[C@H](C)O1
remaining binding (YES1; cell-free assay; competition with immobilised ligand; 0.1 µM): 80%

Nc1ncnc2occ(-c3ccc(NC(=O)Nc4cc(C(F)(F)F)ccc4F)cc3)c12
remaining signal (YES1; cell-free assay; 20 µM): 2.9%
